Compound activity from PubChem.
Diaph inh CS = counter-screen for diaphorase-based assays: diaphorase inhibitors and chemical oxidizers; diaphorase resazurin-to-resorufin fluorescence, NADH, 16 min; bacterial (C. kluyveri) enzyme, not human; inhibition, % at 20 µM; 0.69% of 190,000 active; AID 1217;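 active = primary screen inhibition at 20 µM above a set limit, cut at about 50% in these data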
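controls = No-NADH positive control and DMSO neutral control | system = Clostridium kluyveri diaphorase enzyme | timing = reaction incubation of 16 min at room temperature | signal = resorufin fluorescence 544/590 nm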
PMI act hi M6P = PMI (human) activation, high substrate; P34949; coupled PMI enzyme assay, resazurin fluorescence, 20 min; hits give high values; 1 = untreated enzyme, 0 = substrate-free blank; activation factor at 20 µM; 0.34% of 190,000 active; AID 1216;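 active = activation factor of 2 or more at 20 µM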
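Test system: human phosphomannose isomerase with PGI, G6PDH, diaphorase coupling enzymes; Amount: PMI at 15 ng/mL final; Reagent: Mannose-6-phosphate 1.0 mM (near-saturating) plus 0.22 mM NADP+; Timing: 20 min, room temperature; Technique: resorufin fluorescence at Ex 544/Em 590 nm; Dosing: 20 µM single dose.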
PMI activator = phosphomannose isomerase (human) activation; activation factor at 20 µM; 0.005% of 190,000 active; purified human PMI, coupled resazurin fluorescence, 20 min; hits give high values; 1 = vehicle control, 0 substrate-free wells; AID 1214;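 active = activation factor of 2 or more at 20 µM, relative to plate controls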
Diaphorase act = counter-screen for diaphorase-based assays: diaphorase activators and chemical reducers. Diaphorase/resazurin coupled assay, resorufin fluorescence, 16 min; hits give high values; 1 = vehicle wells, 0 = NADH-free wells. activation factor at 20 µM. 0.005% of 190,000 active. AID 1229;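 active = diaphorase activity raised at least twofold by the compound at 20 µM; inactive = activation factor below 2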
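Test system: Clostridium kluyveri diaphorase, purified enzyme; input: enzyme 0.07 U/mL final; buffer or medium: 50 mM HEPES pH 7.4 with 4.542 mM MgCl2, 0.005% Tween 20; also added: 0.114 mM NADH and 0.1 mM resazurin, final amounts; schedule: 16 min enzyme reaction, ambient temperature; technique: fluorescence of resorufin, 544 nm excitation, 590 nm emission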
FLuc stim CS = affects firefly luciferase, flagging false hits in luciferase stimulation screens; ATPlite luciferase biochemical, luminescence, 10 min; 0 = ATP-free wells, 1 = DMSO control; activation factor at 10 µM; 200,000 tested, under 10 active;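 active = luciferase activation factor, scaled between plate controls, of at least 2 with compound at 10 µM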
Target sequence (P08659 whole entry, looked up): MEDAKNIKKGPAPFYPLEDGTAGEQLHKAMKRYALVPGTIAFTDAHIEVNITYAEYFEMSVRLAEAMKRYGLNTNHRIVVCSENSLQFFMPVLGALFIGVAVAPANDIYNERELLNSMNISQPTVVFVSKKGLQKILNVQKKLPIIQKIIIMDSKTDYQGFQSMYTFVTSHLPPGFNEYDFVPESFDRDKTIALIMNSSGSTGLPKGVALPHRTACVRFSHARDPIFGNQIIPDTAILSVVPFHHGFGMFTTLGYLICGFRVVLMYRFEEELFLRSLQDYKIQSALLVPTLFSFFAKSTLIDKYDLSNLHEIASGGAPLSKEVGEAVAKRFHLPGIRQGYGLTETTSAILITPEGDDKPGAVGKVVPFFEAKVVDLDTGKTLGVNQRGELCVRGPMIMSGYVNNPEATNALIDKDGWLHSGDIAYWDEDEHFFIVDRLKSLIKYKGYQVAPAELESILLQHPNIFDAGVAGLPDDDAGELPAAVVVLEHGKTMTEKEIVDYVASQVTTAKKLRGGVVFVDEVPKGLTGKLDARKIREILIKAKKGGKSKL
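Material: Luciferase/luciferin reagent mix; Doses: test compounds dosed from 2 mM stocks in 100% DMSO; Schedule: 10 min incubation after luciferase reagent addition, room temperature; Measured by: luminescence from luciferase reaction; Read-out: luminescence gain marking luciferase activators.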
FLuc inh counter = counter-screen for luciferase assay inhibitors: firefly luciferase inhibition | 1.5% of 200,000 active | P08659 | inhibition, % at 10 µM | ATPLite firefly luciferase biochemical luminescence, 10 min | AID 1006;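 active = inhibition above about 50% when tested at 10 µM, limit read from the data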
Numbers stand for hits; – = inactive; · = no result shown. A selection: hits, their analogues and other compounds. The true share with any hit is near 2.5%.

SMILES | Diaph inh CS | PMI act hi M6P | PMI activator | Diaphorase act | FLuc stim CS | FLuc inh counter
COc1ccc(-c2cc(-c3nnc(COC(=O)CC4CC5CCC4C5)o3)c3ccccc3n2)cc1OC (configuration not stated) | – | – | – | – | – | –
CC(C)C1Nc2ccc(S(=O)(=O)N3CCOCC3)cc2NC1=O (configuration not stated) | – | – | – | – | – | –
Cn1c(/N=C/c2cccs2)nc2ccccc21 | – | – | – | – | – | 73.9
CNS(=O)(=O)c1ccc(NC(=S)Nc2ccc3c(c2)OCO3)cc1 | – | – | – | – | – | –
O=C(N/N=C/c1sc2ccccc2c1O)c1cccc2ccccc12 | – | – | – | – | – | –
Cc1ccc(-c2cc(C(=O)NCc3ccccn3)c3ccccc3n2)cc1C | – | – | – | – | – | 52
c1ccc(Nc2nc(-c3cccs3)cs2)nc1 | – | – | – | – | – | 68
CCCNC(=O)c1csc2c1CCCCC2 | – | – | – | – | – | –
CC(C)(C)C1CCC(=NNC(=S)NCc2ccccc2)CC1 (configuration not stated) | – | 2 | – | – | – | –
Cc1ccc(-c2cc3c(N=O)c4ccccc4c-3n[nH]2)cc1 | – | – | – | – | – | 93.6
CCc1ccc(C(=O)COC(=O)c2cccnc2Cl)cc1 | – | – | – | – | – | 91
CCc1ccc(-c2cn3nc(C)c(C)nc3n2)cc1 | – | 2.2 | – | – | – | 84
CSc1nncc(/C(C)=N/O)n1 | – | – | – | – | – | –
C=CCOC(=O)C1=C[C@H](c2ccc(Br)cc2)[C@@H](CCCO)[C@H](OCC)O1 | 55.3 | – | – | – | – | –
O=C(NNC(=O)c1ccc(SCC2CCCO2)c([N+](=O)[O-])c1)c1ccc(F)cc1 (configuration not stated) | – | – | – | – | – | –
NC(=O)CC1Nc2cccc3cccc(c23)NC1=O (configuration not stated) | 56.4 | – | – | – | – | –
c1coc(C2=Nc3cccc4cccc(c34)N2)c1 | 60 | – | – | – | – | –
C=CCN(CC=C)c1cnn(-c2nc3ccccc3[nH]2)c(=O)c1Cl | – | – | – | – | – | 51
COc1cc2[nH]c(=O)n(CCC(=O)N3CC=C(c4ccccc4)CC3)c(=O)c2cc1OC | – | – | – | – | – | –
CCn1ncc([N+](=O)[O-])c1C(=O)Nc1c(C)nn(Cc2ccc(F)cc2)c1C | – | – | – | – | – | –
Cc1cccc(Oc2ccc(Cl)cc2N)c1 | – | – | – | – | – | –
O=C1Nc2ccccc2C1=Nc1ccc(-c2nnc3n2CCCCC3)cc1 | – | – | – | – | – | –
COc1ccc(N/C(C)=C/C(=O)c2ccccc2)cc1 | – | – | – | – | – | –
CC(C)CN1C(=O)c2ccccc2C1(O)Cc1ccccc1 (configuration not stated) | – | 2 | – | – | – | –
Cc1ccc(C(=O)N(CC(=O)NC2CCCC2)c2ccc3c(c2)OCCO3)s1 | – | – | – | – | – | –
SMILES | Diaph inh CS | PMI act hi M6P | PMI activator | Diaphorase act | FLuc stim CS | FLuc inh counter
Clc1cccc(N/N=C/c2ccc(N3CCOCC3)cc2)c1 | – | 2.3 | – | – | – | –
O=C(c1cccc(C(=O)N2CCN(c3ncccn3)CC2)c1)N1CCN(c2ncccn2)CC1 | – | – | – | – | – | –
Cc1ccc(N2NC(C)(c3cccs3)NC2=S)cc1 (configuration not stated) | – | 2.7 | – | – | – | –
CC(C)(C)C(=O)Nc1cc2nn(-c3ccccc3)nc2cc1Cl | – | – | – | – | – | 97
C/C(=N\Nc1cccc(C(F)(F)F)c1)c1ccc(O)cc1 | – | 2.1 | – | – | – | –
Cc1ccc(C(=O)COC(=O)c2cccc(NC(=O)c3ccc([N+](=O)[O-])cc3[N+](=O)[O-])c2)cc1 | – | – | – | – | – | 96
Nc1ccc(Nc2nc(-c3cccs3)cs2)cc1 | · | · | · | · | – | 90
COc1cc(/C=C/C(=O)OCC(=O)N2CCc3ccccc3C2)ccc1O | – | – | – | – | – | –
O=C(/C=C/c1ccccc1)Nc1cccc(C(=O)O)c1 | – | – | – | – | – | 92
N#CCCn1cc(C(=O)Nc2ccccc2Br)c(-c2cccs2)n1 | – | – | – | – | – | –
CC(C)C(=O)NC(c1ccco1)c1ccc2cccnc2c1O (configuration not stated) | 55 | – | – | – | – | –
Cc1cccc2nc(COc3ccc(-c4ccccc4)cc3)cn12 | – | – | – | – | – | –
O=C(O)c1ccccc1N/N=C\c1ccnc2ccccc12 | – | – | – | – | – | 89.4
CCC(C)(c1nnnn1-c1c(C)cccc1C)N(N=O)c1ccccc1Cl (configuration not stated) | – | – | – | – | – | –
Cc1cc(C)n(C(=O)CNc2ccccc2Cl)n1 | – | – | – | – | – | –
COc1cccc(C2=Nc3cccc4cccc(c34)N2)c1 | – | – | – | – | – | –
Cc1ccc(NC(=O)c2ccc(CSc3nnc(C)s3)cc2)cc1 | – | – | – | – | – | 55.8
O=C(NCc1ccccc1F)Nc1ccc([N+](=O)[O-])cc1 | – | – | – | – | – | –
COc1ccc(CC2(CO)CCN(CC3=CC[C@H]4C[C@@H]3C4(C)C)CC2)cc1 | – | – | – | – | – | –
Cc1cccc(N2CCN(C(=O)CCCOc3ccccc3)CC2)c1C | – | – | – | – | – | –
C[C@H]1C=C(C(=O)N2CCOCC2)O[C@@H](OCc2ccc(CO)cc2)C1 | – | – | – | – | – | –
CCN=c1scc(C)n1/N=C/c1ccc(O)c(O)c1O | 79 | – | – | – | – | 76
S=c1[nH]nc(-c2cc(-c3ccco3)[nH]n2)n1-c1ccccc1Cl | 70.7 | – | – | – | – | –
CCc1nnc(NC(=O)c2ccc(OC)cc2OC)s1 | – | – | – | – | – | 53.7
CS(=O)(=O)N(CC(=O)NCc1ccncc1)C1CCCCC1 | – | – | – | – | – | –
CC(C)(C)n1ncc2c(=O)n(CC(=O)OCc3ccccc3)cnc21 | – | – | – | – | – | 92.5
Cc1cc2cc(CCNC(=O)c3ccc(S(=O)(=O)N4CCOCC4)cc3)c(=O)[nH]c2cc1C | 58.4 | – | – | – | – | –
O=C(CS(=O)(=O)c1ccccc1)c1ccc2c(c1)OCCO2 | – | – | – | – | – | 58
Oc1ccc(N=Cc2ccc(OCc3ccccc3)cc2)cc1 | 52.7 | – | – | – | – | –
